In paper PMC5291243 (Nucleic Acids Research, 2016):
Non-standard residues stand in square brackets, D forms with d. No end group written: not given here. Lys(Me3) = C[N+](C)(C)CCCC[C@H](N)C(=O)O; pT = C[C@@H](OP(=O)(O)O)[C@H](N)C(=O)O

What was measured:
[1] = molecular target: BPTF PHD finger (UniProt Q12830); test: biotin-peptide pull-down of GST-reader, anti-GST blot; conditions: reference: H3K4me3 peptide; sites T3
[2] = molecular target: PHF8 PHD finger (UniProt Q9UPP1); test: as above; conditions: reference: H3K4me3 peptide; sites T3
[3] = molecular target: Taf3 PHD finger (UniProt Q5HZG4); test: as above; conditions: reference: H3K4me3 peptide; sites T3
[4] = molecular target: ING1 PHD finger (UniProt Q9UK53); test: as above; conditions: reference: H3K4me3 peptide; sites T3
[5] = molecular target: KDM4A double Tudor domain (DTD) (UniProt O75164); test: as above; conditions: reference: H3K4me3 peptide; sites T3
[6] = molecular target: Rag2 PHD finger (UniProt P21784); test: as above; conditions: reference: H3K4me3 peptide
[7] = molecular target: DIDO PHD finger (UniProt Q9BTC0); test: as above; conditions: reference: H3K4me3 peptide; sites T3
[8] = molecular target: BPTF PHD finger (UniProt Q12830); test: histone peptide microarray; conditions: reference: H3K4me3 peptide
[9] = molecular target: PHF8 PHD finger (UniProt Q9UPP1); test: histone peptide microarray; conditions: reference: H3K4me3 peptide
[10] = molecular target: Taf3 PHD finger (UniProt Q5HZG4); test: histone peptide microarray; conditions: reference: H3K4me3 peptide
[11] = molecular target: ING1 PHD finger (UniProt Q9UK53); test: histone peptide microarray; conditions: reference: H3K4me3 peptide
[12] = molecular target: Rag2 PHD finger (UniProt P21784); test: histone peptide microarray; conditions: reference: H3K4me3 peptide
[13] = molecular target: DIDO PHD finger (UniProt Q9BTC0); test: histone peptide microarray; conditions: reference: H3K4me3 peptide
[14] = molecular target: ING1 PHD finger (UniProt Q9UK53); test: in vitro peptide binding, probably NMR titration; conditions: reference: H3K4me3 peptide (reference implied); sites T3,T6
[15] = system: RPE-1 cells; test: Confocal fluorescence microscopy of Haspin inhibitor-treated RPE-1 cells; type: cell-based; conditions: 24 h
How it was run: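 RPE-1 cells were grown on glass coverslips in DMEM/F12 with 10% FCS to 70% confluence. They were treated 24 h with the Haspin inhibitor from a 500 μM DMSO stock; controls got solvent only. Cells were fixed in 4% formaldehyde, permeabilized in 0.5% Triton X-100, and immunostained for DIDO, ING1 and H3K4me3, with DAPI counterstain. Single confocal layers were imaged with sequential excitation.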

[16] = molecular target: DIDO PHD finger (aa 260–325) (UniProt Q9BTC0); test: other fluorescence titration
[17] = molecular target: T1, ING1 PHD finger (Homo sapiens, UniProt Q9UK53); test: 1H,15N HSQC NMR titration; type: binding; conditions: 298K, peptide aa 1–12 of H3
T1 sequence (Q9UK53 200-279 isoform Q9UK53-2): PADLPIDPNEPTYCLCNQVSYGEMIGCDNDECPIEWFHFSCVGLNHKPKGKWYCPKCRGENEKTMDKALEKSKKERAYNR

[18] = molecular target: T2, PHF8 PHD finger (aa 37–106) (UniProt Q9UPP1 37-106, uniformly 15N-labelled for NMR); test: other fluorescence titration
T2 sequence (looked up): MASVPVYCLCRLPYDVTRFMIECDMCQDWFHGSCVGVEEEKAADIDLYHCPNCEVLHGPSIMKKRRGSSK

Chain of DIDO PHD finger (aa 260–325) (Q9BTC0 260-325): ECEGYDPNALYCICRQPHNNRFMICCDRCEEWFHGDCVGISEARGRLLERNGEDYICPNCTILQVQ

In the case of “histone H3 1-20 (from UniProt P68431) H3T3phK4me3 peptide”, the “binding against the reference” value [1] is reported as “weaker”, the “binding against the reference” value [2] is reported as “weaker” and the “binding against the reference” value [3] is reported as “weaker”. For the same molecule, the “binding against the reference” value [4] was “weaker”, the “binding against the reference” value [5] was “weaker” and the “binding against the reference” value ([6]; sites T3) was “weaker”. The “binding against the reference” value [7] was “weaker”, the “binding against the reference” value ([8]; sites T3) was “weaker” and the “binding against the reference” value ([9]; sites T3) was “weaker”. For the same molecule, the “binding against the reference” value ([10]; sites T3) was “weaker”, the “binding against the reference” value ([11]; sites T3) was “weaker” and the “binding against the reference” value ([12]; sites T3) was “weaker”. For the same molecule, the “binding against the reference” value ([13]; sites T3) was “weaker”.

In the case of “histone H3 (from UniProt P68431) H3T3phK4me3T6ph peptide”, the “binding against the reference” value [14] is reported as “weaker”.

In the case of `CCCNc1ccc2ncc(-c3ccc4[nH]ncc4c3)n2n1` [CHR6494], the “DIDO and ING1 attachment to chromatin” value ([15]; 1 μM) is reported as “only a portion of these proteins remained attached to chromatin”, the “H3T3ph level in prophase” value ([15]; 1 μM) is reported as “pronounced reduction of H3T3ph in prophase” and the “DIDO and ING1 localization on chromatin” value ([15]; 2 μM) is reported as “co-localization of DIDO and ING1 on poorly condensed H3K4me-positive chromatin”. The completion of mitosis ([15]; 2 μM) was “unable to complete mitosis”.

In the case of “H3K4me3 peptide (aa 1–12 of H3) (from UniProt P68431 2-13)”, the Kd [16] is reported as 1.1 µM.

“H3K4me3T6ph peptide (aa 1–12 of histone H3) (from UniProt P68431 2-13)” showed a Kd [16] of 5.5 µM.

“histone H3 1-20 (from UniProt P68431) H3K4me3T6ph peptide” was tested, and the “binding against the reference” value ([6]; sites T6) was “weaker”, the “binding against the reference” value ([8]; sites T6) was “weaker” and the “binding against the reference” value ([9]; sites T6) was “weaker”. For the same molecule, the “binding against the reference” value ([10]; sites T6) was “weaker”, the “binding against the reference” value ([11]; sites T6) was “weaker” and the “binding against the reference” value ([12]; sites T6) was “weaker”. For the same molecule, the “binding against the reference” value ([13]; sites T6) was “weaker”.

“H3T3phK4me3T6ph: triple PTM-containing peptide” was tested, and the “CSPs / binding to ING1 PHD finger” value [17] was “markedly reduced”.

Work on ART[Lys(Me3)]QTARKSTG (peptide, UniProt P68431 2-13, looked up) [H3K4me3 peptide (aa 1–12 of H3)] yielded a Kd [18] of 2500 nM.

With ART[Lys(Me3)]Q[pT]ARKSTG (peptide, UniProt P68431 2-13, looked up) [H3K4me3T6ph peptide (aa 1–12 of histone H3)] the “fold reduction of binding against H3K4me3” value [18] was 2 fold.
